1 compound from ChEMBL document CHEMBL5705905, “Pharmacological targeting of kinases MST1 and MST2 augments tissue repair and regeneration” (Sci Transl Med, 2016) can be followed below.

Data set [1] concerns the target T1, Serine/threonine-protein kinase 3 (Homo sapiens, UniProt Q13188).
T1 sequence (Q13188 whole entry): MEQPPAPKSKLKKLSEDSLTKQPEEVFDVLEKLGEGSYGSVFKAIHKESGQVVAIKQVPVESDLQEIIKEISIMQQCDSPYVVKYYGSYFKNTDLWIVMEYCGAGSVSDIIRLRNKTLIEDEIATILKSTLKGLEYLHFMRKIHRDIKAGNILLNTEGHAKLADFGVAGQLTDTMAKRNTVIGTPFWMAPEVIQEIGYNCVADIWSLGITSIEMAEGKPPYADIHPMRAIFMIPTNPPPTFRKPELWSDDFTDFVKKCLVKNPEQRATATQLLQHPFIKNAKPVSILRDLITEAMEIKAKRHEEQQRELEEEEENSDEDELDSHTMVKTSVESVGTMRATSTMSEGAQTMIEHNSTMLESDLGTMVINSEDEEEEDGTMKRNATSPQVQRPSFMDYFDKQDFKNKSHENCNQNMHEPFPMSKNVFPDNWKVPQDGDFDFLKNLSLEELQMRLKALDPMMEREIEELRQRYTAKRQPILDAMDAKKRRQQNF
In words: Inhibition of recombinant His-tagged full-length MST2 (unknown origin) expressing in Escherichia coli assessed as MOB1a phosphorylation level incubated for 30 min in the presence of 30 uM ATP by immunoblot analysis.

The target of data set [2] is Cytoplasmic tyrosine-protein kinase BMX (Homo sapiens) (UniProt P51813). Nature of the data set: Inhibition of BMX (unknown origin) assessed as remaining activity at 1 uM by Kinome scan method relative to control. A digest of the protocol:
(§1)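 Active-site-dependent competition-binding (KINOMEscan) panel of 468 kinases, test compound at 1 μM (from a 10 mM DMSO stock). Read-out is ctrl% = (test signal − positive control signal)/(negative control signal − positive control signal) × 100. DMSO is the negative control (100%) and a control compound is the positive control (0%). Lower ctrl% means tighter binding.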

For data set [3], the target named is Calcium/calmodulin-dependent protein kinase type 1B (Homo sapiens) (UniProt Q6P2M8). Nature of the data set: Inhibition of CAMK1B (unknown origin) assessed as remaining activity at 1 uM by Kinome scan method relative to control. A digest of the protocol:
as §1

The target in data set [4] is Calcium/calmodulin-dependent protein kinase kinase 1 (Homo sapiens) (UniProt Q8N5S9). Nature of the data set: Inhibition of CAMKK1 (unknown origin) assessed as remaining activity at 1 uM by Kinome scan method relative to control. The method in brief:
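Active-site-dependent competition-binding profiling (KINOMEscan) at 1 μM against a 468-kinase panel; compound supplied from a 10 mM DMSO stock. Read-out is ctrl% = (test signal − positive control signal)/(negative control signal − positive control signal) × 100. DMSO is the negative control (100%) and a control compound the positive control (0%). Lower ctrl% means tighter binding.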

Data set [5] deals with Ephrin type-A receptor 8 (Homo sapiens) (UniProt P29322). In words: Inhibition of EPHA8 (unknown origin) assessed as remaining activity at 1 uM by Kinome scan method relative to control.
For data set [6], the target named is Fibroblast growth factor receptor 4 (Homo sapiens) (UniProt P22455). Nature of the data set: Inhibition of FGFR4 (unknown origin) assessed as remaining activity at 1 uM by Kinome scan method relative to control.
The target of data set [7] is Cyclin-G-associated kinase (Homo sapiens) (UniProt O14976). Nature of the data set: Inhibition of GAK (unknown origin) assessed as remaining activity at 1 uM by Kinome scan method relative to control.
Data set [8] deals with Insulin receptor-related protein (Homo sapiens) (UniProt P14616). Nature of the data set: Inhibition of INSRR (unknown origin) assessed as remaining activity at 1 uM by Kinome scan method relative to control.
Chain of Insulin receptor-related protein (Homo sapiens) (P14616 27-742 limits assumed): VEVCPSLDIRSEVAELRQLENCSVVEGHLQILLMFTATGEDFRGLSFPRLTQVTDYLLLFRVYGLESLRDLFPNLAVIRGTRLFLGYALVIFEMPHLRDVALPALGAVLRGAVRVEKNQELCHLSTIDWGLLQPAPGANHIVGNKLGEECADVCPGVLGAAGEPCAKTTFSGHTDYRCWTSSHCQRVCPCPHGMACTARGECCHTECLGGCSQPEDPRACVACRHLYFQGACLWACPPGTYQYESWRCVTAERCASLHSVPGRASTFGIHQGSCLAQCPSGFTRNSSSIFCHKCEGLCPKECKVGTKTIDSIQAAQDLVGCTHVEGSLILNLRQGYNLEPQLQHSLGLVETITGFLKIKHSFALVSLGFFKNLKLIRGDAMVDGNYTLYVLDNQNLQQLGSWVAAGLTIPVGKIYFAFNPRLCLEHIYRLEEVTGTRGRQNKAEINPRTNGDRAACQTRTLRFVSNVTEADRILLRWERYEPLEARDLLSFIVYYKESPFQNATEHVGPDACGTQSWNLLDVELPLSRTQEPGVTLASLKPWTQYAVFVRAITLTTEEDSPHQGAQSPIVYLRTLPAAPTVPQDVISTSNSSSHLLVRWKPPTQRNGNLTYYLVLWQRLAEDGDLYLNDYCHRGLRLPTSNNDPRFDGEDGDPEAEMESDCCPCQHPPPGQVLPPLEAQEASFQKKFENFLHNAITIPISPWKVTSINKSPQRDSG
Chain of Insulin receptor-related protein (Homo sapiens) (P14616 747-1297 limits assumed): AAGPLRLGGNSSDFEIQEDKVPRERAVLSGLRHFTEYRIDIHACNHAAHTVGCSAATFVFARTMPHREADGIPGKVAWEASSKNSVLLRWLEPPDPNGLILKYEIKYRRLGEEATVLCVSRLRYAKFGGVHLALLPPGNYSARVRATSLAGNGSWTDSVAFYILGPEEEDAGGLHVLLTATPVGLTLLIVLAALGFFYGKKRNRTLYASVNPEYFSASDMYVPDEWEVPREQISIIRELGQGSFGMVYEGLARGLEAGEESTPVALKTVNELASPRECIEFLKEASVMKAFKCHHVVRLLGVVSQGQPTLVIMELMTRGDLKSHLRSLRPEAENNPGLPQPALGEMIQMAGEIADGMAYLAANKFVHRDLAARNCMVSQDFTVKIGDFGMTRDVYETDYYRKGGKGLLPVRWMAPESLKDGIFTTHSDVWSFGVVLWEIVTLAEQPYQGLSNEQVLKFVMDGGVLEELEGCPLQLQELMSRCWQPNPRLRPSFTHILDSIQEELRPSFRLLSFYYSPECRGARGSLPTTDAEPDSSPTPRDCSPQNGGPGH
In data set [9] the target is Dual specificity mitogen-activated protein kinase kinase 4 (Homo sapiens) (UniProt P45985). Nature of the data set: Inhibition of MEK4 (unknown origin) assessed as remaining activity at 1 uM by Kinome scan method relative to control.
Data set [10] concerns the target Misshapen-like kinase 1 (Homo sapiens) (UniProt Q8N4C8). Nature of the data set: Inhibition of MINK (unknown origin) assessed as remaining activity at 1 uM by Kinome scan method relative to control.
The target in data set [11] is Serine/threonine-protein kinase PAK 6 (Homo sapiens) (UniProt Q9NQU5). Nature of the data set: Inhibition of PAK6 (unknown origin) assessed as remaining activity at 1 uM by Kinome scan method relative to control.
Chain of Serine/threonine-protein kinase PAK 6 (Homo sapiens) (Q9NQU5 whole entry, looked up): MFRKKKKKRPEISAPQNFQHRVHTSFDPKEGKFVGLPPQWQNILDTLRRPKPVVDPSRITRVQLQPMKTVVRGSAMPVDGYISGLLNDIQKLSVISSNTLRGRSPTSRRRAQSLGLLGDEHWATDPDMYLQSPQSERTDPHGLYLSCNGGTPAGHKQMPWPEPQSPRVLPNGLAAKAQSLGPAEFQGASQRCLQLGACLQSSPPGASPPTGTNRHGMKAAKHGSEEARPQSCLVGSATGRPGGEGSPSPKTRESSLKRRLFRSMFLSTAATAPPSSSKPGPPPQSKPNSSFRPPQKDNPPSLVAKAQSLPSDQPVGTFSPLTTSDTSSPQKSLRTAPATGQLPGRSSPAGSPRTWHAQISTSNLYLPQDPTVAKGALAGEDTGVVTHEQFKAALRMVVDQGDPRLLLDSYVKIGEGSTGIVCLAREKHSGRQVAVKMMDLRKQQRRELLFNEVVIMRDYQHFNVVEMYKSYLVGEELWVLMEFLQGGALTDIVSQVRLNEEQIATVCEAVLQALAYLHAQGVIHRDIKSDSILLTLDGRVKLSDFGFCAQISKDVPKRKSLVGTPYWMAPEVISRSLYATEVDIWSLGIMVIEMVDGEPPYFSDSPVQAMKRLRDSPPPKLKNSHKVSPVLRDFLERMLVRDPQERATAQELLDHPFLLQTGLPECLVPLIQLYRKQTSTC
In data set [12] the target is Cyclin-dependent kinase 2 homolog (Plasmodium falciparum (isolate K1 / Thailand)) (UniProt Q07785). In words: Inhibition of Plasmodium falciparum PK5 assessed as remaining activity at 1 uM by Kinome scan method relative to control.
Data set [13] deals with Phosphatidylinositol 4-phosphate 5-kinase type-1 alpha (Homo sapiens) (UniProt Q99755). In words: Inhibition of PIP5K1A (unknown origin) assessed as remaining activity at 1 uM by Kinome scan method relative to control.
Data set [14] has as its target Rho-associated protein kinase 1 (Homo sapiens) (UniProt Q13464). In words: Inhibition of ROCK1 (unknown origin) assessed as remaining activity at 1 uM by Kinome scan method relative to control. A digest of the protocol: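 KINOMEscan active-site competition binding assay at 1 μM against 468 kinases. Ctrl% = (test − positive control)/(negative control DMSO − positive control) × 100; lower values mean tighter binding.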

The target in data set [15] is High affinity nerve growth factor receptor (Homo sapiens) (UniProt P04629). Nature of the data set: Inhibition of TRKA (unknown origin) assessed as remaining activity at 1 uM by Kinome scan method relative to control.
In data set [16] the target is Serine/threonine-protein kinase WNK3 (Homo sapiens) (UniProt Q9BYP7). In words: Inhibition of WNK3 (unknown origin) assessed as remaining activity at 1 uM by Kinome scan method relative to control.
Data set [17] addresses T1, Serine/threonine-protein kinase 3. Nature of the data set: Binding affinity to MST2 (unknown origin) assessed as dissociation constant.
Data set [18] has as its target Phosphatidylinositol 5-phosphate 4-kinase type-2 gamma (Homo sapiens, UniProt Q8TBX8). Nature of the data set: Binding affinity to PIP5K2C (unknown origin) assessed as dissociation constant.
In data set [19] the target is Tyrosine-protein kinase JAK1 (Homo sapiens, UniProt P23458). Nature of the data set: Inhibition of JAK1 JH2domain-pseudokinase (unknown origin) in presence of ATP by enzymatic assay.
For data set [20], the target named is Mitogen-activated protein kinase kinase kinase 2 (Homo sapiens, UniProt Q9Y2U5). In words: Inhibition of MAP3K2 (unknown origin) in presence of ATP by enzymatic assay.
Chain of Mitogen-activated protein kinase kinase kinase 2 (Q9Y2U5 whole entry): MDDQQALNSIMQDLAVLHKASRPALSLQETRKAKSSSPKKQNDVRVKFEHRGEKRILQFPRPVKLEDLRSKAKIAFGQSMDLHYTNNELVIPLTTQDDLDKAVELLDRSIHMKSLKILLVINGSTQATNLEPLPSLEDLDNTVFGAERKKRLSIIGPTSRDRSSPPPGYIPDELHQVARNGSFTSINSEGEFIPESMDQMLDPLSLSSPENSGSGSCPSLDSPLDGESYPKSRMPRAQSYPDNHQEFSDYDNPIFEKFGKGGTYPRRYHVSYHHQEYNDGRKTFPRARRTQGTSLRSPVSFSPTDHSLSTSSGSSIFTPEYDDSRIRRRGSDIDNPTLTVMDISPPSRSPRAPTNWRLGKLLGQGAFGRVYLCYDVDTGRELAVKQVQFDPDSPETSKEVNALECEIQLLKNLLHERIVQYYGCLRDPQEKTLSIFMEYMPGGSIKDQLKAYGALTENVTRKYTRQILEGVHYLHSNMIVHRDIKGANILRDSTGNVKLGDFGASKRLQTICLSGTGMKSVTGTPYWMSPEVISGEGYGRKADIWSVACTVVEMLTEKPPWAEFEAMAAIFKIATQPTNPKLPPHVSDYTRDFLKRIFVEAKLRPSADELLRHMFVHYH
Data set [21] deals with Serine/threonine-protein kinase TAO2 (Homo sapiens, UniProt Q9UL54). Nature of the data set: Inhibition of TAOK2 (unknown origin) in presence of ATP by enzymatic assay.
The next data set relates to HepG2. Nature of the data set: Inhibition of Flag-tagged MST1 Y101F mutant (unknown origin) in human HepG2 cells assessed as MOB1 phosphorylation level at 3 uM by immunoblot analysis. Format: cell-based. (In general: In western blotting, separated proteins are transferred to a membrane and probed.)
The nature of data set [22]: Tmax in male Sprague-Dawley rat at 10 mg/kg, po measured for 24 hrs by LC-MS/MS analysis. Format: ADME, organism-based. The note with it: in vivo.
For a further data set, the system named is Mus musculus. Nature of the data set: Anti-colitis activity against DSS-induced mouse assessed as high BrdU incorporation at 1 mg/kg, ip administrated daily for 8 days by IHC staining. Format: functional, organism-based. The note with it: Colon, time 8.0 day. The method in brief:
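Wild-type mice received oral DSS for 7 days with vehicle or 1 mg/kg daily. Colon sections were stained by IHC for YAP, BrdU and Ki67, and positive cells were quantified per animal. Means ± SD, n = 10, Student's t test.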
A general note: Incorporation of labelled thymidine or its analogues reports DNA synthesis.

Active and inactive are the calls of the source. The rule behind the calls is not given here.

Chain of Rho-associated protein kinase 1 (Homo sapiens) (Q13464 2-1354 limits assumed): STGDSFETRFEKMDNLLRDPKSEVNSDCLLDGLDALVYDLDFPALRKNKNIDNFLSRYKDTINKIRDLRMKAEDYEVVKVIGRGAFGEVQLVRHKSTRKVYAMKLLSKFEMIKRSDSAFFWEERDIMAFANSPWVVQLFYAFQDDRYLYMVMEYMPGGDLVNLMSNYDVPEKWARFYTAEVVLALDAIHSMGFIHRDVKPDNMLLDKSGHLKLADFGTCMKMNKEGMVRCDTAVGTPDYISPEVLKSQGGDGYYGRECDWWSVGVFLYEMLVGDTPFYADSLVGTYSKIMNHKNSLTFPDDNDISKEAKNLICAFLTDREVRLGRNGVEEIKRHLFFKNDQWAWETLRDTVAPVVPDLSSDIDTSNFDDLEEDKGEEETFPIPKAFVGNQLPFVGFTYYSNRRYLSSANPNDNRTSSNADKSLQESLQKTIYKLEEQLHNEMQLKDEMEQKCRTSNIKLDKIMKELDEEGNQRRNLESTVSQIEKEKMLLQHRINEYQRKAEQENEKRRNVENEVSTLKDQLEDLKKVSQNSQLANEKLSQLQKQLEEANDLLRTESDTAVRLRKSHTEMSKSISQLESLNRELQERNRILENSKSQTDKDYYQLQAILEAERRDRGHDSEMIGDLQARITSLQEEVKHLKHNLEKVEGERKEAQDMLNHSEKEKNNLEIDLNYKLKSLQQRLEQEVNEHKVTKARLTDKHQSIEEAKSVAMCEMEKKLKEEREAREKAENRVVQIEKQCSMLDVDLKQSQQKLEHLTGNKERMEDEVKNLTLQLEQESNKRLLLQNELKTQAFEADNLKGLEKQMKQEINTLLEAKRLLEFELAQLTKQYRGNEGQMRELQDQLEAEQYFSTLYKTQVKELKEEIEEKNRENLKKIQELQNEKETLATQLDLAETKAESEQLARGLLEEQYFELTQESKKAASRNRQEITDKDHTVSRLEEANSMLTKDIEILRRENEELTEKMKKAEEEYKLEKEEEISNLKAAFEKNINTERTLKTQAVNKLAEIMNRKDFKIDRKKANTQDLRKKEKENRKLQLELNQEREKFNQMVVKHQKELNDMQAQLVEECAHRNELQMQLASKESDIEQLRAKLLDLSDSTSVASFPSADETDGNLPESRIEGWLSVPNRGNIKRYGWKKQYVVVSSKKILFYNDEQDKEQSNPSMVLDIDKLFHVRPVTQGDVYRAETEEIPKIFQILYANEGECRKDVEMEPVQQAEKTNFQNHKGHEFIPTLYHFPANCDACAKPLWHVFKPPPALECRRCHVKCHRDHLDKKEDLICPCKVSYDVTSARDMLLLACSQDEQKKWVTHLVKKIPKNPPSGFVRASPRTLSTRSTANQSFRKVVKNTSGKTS
Chain of Calcium/calmodulin-dependent protein kinase kinase 1 (Homo sapiens) (Q8N5S9 whole entry, looked up): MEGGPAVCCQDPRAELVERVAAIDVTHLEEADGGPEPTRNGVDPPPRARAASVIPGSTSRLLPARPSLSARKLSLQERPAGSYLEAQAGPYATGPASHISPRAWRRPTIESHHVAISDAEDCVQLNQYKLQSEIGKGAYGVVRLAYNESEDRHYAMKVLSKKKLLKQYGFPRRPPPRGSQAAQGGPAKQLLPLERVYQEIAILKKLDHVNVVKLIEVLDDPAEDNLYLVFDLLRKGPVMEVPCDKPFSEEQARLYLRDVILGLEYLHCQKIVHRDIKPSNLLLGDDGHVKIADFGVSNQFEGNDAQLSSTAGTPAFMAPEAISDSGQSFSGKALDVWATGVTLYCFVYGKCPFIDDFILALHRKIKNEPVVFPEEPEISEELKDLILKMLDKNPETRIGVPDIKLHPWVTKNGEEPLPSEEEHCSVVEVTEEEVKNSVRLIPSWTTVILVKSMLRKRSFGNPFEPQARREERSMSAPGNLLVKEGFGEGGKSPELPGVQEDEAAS
Chain of Calcium/calmodulin-dependent protein kinase type 1B (Homo sapiens) (Q6P2M8 whole entry): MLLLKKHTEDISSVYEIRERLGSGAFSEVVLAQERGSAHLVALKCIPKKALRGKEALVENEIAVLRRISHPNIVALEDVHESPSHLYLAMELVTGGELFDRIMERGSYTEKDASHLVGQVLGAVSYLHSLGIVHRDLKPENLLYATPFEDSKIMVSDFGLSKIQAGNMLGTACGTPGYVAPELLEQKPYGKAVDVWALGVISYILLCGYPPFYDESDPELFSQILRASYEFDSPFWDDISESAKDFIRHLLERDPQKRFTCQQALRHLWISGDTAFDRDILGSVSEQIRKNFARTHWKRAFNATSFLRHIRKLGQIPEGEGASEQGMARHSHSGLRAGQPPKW

Consider `CN1C(=O)c2sccc2N(C)c2nc(Nc3ccc(S(N)(=O)=O)cc3)ncc21`, for which the IC50 (as a rule, the point on the concentration scale where inhibition reaches its midpoint) in data set [1] was found to be 0.177 µM; in data set [19], 0.0387 µM; in [20], 0.0796 µM; in [21] it was 0.134 µM. The Activity is 90% in [2]; 84% in data set [3]; 80% in data set [4]; 100% in [5]; 100% in [6]; 48% in data set [7]. Also, the Activity in data set [8] is 100%; in [9], 100%; in data set [10], 58%; in data set [11] it was 100%; in data set [12], 93%; in data set [13] it was 100%. Further, the Activity in [14] stood at 89%; in data set [15], 56%; in data set [16] it was 71%. In addition, the Kd (in general, the constant that tells how readily two partners part at equilibrium) in data set [17] was 0.011 µM; in [18], 0.034 µM. Besides, the inhibition entry in the data set on HepG2 is “Active”. In addition, in data set [22], the Tmax (as a rule, the time at which the peak concentration occurs) was found to be 3 h. In addition, the outcome with Mus musculus was Active.
